Measured values taken from ChEMBL document CHEMBL3585276, “Topoisomerase I and II inhibitory activity, cytotoxicity, and structure-activity relationship study of dihydroxylated 2,6-diphenyl-4-aryl pyridines” (Bioorg Med Chem, 2015).
Blank lines part the entries; values can stand above or below the compound they belong to.

Experiments:
T47D = test: Cytotoxicity against human T47D cells measured on day 4 by CCK8 assay; format: functional, cell-based; settings: 96 h
Procedure, shortened: (§1)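 Cells seeded at […], grown overnight in medium with 10% FBS at 37 °C under 5% CO2. On day 2 they were serum-starved 4 h, then exposed to graded compound concentrations. On day 4 CCK-8 was added for a further 4 h and absorbance read at 450 nm. IC50 came from a four-parameter logistic fit, mean ± SD of three experiments in triplicate.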

HCT-15 = test: Cytotoxicity against human HCT15 cells measured on day 4 by CCK8 assay; format: functional, cell-based; settings: HCT-15, 96 h; procedure, shortened: as §1
[1] = molecular target: DNA topoisomerase 2-alpha (Homo sapiens) (UniProt P11388); test: Inhibition of recombinant human DNA topoisomerase-2alpha using supercoiled pBR322 plasmid DNA as substrate at 20 uM after 30 mins by agarose gel electrophoresis relative to control
Procedure, shortened: (§2)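 200 ng supercoiled pBR322 with 1 unit human topo II, incubated 30 min at 30 °C with or without compound in 10 mM Tris–HCl pH 7.9, 50 mM NaCl, 5 mM MgCl2, 1 mM EDTA, 1 mM ATP and 15 µg/mL BSA. Reaction was stopped with 7 mM EDTA and run on 1% agarose in TAE at 25 V. Gel was stained with ethidium bromide, visualized under UV, and supercoiled DNA quantitated densitometrically.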

DU-145 = test: Cytotoxicity against human DU145 cells measured on day 4 by CCK8 assay; format: functional, cell-based; settings: DU-145, 96 h; procedure, shortened: as §1
[2] = molecular target: DNA topoisomerase 2-alpha (Homo sapiens) (UniProt P11388); test: Inhibition of recombinant human DNA topoisomerase-2alpha using supercoiled pBR322 plasmid DNA as substrate at 100 uM after 30 mins by agarose gel electrophoresis relative to control; procedure, shortened: as §2
[3] = molecular target: T1, DNA topoisomerase 1 (Homo sapiens) (UniProt P11387); test: Inhibition of recombinant human DNA topoisomerase-1 assessed as relaxation of supercoiled DNA pBR322 at 100 uM after 30 mins by agarose gel electrophoresis relative to control
T1 sequence (whole entry): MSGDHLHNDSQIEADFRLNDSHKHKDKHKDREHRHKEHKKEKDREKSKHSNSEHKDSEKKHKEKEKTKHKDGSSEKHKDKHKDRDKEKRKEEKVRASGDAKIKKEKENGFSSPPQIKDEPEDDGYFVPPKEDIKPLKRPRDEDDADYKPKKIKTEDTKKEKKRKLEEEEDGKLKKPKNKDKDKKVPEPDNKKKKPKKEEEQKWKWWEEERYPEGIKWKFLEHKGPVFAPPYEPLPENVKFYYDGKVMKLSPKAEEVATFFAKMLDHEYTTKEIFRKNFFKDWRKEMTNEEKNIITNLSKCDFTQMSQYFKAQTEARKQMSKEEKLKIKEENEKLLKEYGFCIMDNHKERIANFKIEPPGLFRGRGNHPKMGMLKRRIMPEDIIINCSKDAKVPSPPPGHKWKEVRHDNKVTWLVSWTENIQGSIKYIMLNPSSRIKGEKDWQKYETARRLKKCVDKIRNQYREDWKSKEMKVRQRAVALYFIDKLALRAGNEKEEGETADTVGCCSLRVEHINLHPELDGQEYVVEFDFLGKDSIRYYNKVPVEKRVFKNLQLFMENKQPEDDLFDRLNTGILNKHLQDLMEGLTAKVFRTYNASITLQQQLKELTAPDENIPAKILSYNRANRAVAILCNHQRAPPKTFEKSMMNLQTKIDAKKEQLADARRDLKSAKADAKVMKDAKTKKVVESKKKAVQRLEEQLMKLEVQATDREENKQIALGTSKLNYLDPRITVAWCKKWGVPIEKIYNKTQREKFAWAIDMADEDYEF
Procedure, shortened: (§3)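 Relaxation assay with 100 ng pBR322 plasmid DNA and 1 unit recombinant human topo I. Buffer was 10 mM Tris–HCl pH 7.9, 150 mM NaCl, 0.1% BSA, 1 mM spermidine and 5% glycerol, incubated 37 °C for 30 min with or without compound. Products were run on a 1% agarose gel in TAE at 15 V for 7 h and stained with ethidium bromide (0.5 µg/mL) for 30 min.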

HeLa = test: Cytotoxicity against human HeLa cells measured on day 4 by CCK8 assay; format: functional, cell-based; settings: 96 h; procedure, shortened: as §1
[4] = molecular target: T1, DNA topoisomerase 1 (Homo sapiens); test: Inhibition of recombinant human DNA topoisomerase-1 assessed as relaxation of supercoiled DNA pBR322 at 20 uM after 30 mins by agarose gel electrophoresis relative to control; procedure, shortened: as §3

DNA topoisomerase 2-alpha (Homo sapiens), sequence (P11388 whole entry): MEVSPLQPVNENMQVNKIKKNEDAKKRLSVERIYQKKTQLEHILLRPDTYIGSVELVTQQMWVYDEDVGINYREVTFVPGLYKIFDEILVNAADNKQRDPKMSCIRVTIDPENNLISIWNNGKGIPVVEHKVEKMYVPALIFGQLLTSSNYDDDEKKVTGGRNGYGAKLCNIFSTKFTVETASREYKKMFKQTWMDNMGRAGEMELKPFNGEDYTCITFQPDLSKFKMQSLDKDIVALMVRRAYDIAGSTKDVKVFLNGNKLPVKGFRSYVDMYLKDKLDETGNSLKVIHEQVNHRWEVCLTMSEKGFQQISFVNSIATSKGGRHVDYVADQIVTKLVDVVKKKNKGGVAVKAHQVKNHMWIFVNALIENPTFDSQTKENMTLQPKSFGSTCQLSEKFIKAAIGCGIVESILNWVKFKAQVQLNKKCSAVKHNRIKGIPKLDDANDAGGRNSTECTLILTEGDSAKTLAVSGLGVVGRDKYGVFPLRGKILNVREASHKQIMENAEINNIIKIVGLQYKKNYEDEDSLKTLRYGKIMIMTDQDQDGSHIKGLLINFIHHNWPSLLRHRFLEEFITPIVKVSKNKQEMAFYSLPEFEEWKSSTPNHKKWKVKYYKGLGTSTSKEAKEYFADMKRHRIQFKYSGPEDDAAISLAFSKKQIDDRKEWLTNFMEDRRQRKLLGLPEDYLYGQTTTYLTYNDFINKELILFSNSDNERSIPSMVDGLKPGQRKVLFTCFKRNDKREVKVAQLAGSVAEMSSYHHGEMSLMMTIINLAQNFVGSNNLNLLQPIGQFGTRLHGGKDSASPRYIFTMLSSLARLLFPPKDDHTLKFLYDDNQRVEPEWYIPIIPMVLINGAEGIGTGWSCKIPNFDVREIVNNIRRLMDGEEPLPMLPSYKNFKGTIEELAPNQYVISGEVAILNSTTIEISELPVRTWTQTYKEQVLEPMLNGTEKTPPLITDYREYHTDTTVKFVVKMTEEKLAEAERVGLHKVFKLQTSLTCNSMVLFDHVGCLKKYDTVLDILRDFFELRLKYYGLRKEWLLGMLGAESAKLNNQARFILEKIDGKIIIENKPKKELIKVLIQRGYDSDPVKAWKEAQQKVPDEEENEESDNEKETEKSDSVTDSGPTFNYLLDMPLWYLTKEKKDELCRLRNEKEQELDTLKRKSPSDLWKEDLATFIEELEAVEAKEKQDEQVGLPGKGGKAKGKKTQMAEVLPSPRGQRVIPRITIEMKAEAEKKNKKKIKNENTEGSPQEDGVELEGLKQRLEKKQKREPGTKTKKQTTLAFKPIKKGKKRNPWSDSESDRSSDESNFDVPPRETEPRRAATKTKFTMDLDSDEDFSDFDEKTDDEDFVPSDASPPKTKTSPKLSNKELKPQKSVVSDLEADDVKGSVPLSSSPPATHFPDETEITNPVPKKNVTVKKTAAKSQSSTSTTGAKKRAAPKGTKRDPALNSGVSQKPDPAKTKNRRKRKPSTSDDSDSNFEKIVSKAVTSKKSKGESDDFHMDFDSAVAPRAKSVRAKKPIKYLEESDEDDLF

Structure (SMILES): Oc1ccccc1-c1cc(-c2ccccn2)cc(-c2ccccc2O)n1
- IC50 (T47D): > 50 µM
- IC50 (HCT-15): > 50 µM
- inhibition [1]: 4.3%
- IC50 (DU-145): > 50 µM
- inhibition [2]: 65.5%
- inhibition [3]: 0.8%
- IC50 (HeLa): > 50 µM

Structure (SMILES): Oc1ccc(-c2cc(-c3cccnc3)cc(-c3cccc(O)c3)n2)cc1
- IC50 (T47D): > 50 µM
- IC50 (HCT-15): > 50 µM
- IC50 (DU-145): 6.39 µM
- inhibition [2]: 14.8%
- inhibition [4]: 2.8%
- inhibition [3]: 5.9%
- IC50 (HeLa): > 50 µM

Structure (SMILES): Oc1cccc(-c2cc(-c3ccsc3)cc(-c3cccc(O)c3)n2)c1
- IC50 (T47D): 1.51 µM
- IC50 (HCT-15): 1.63 µM
- inhibition [1]: 23%
- IC50 (DU-145): 1.31 µM
- inhibition [2]: 88.1%
- inhibition [4]: 4.5%
- inhibition [3]: 59.2%
- IC50 (HeLa): 16.6 µM

Structure (SMILES): Oc1ccc(-c2cc(-c3ccccn3)cc(-c3ccccc3O)n2)cc1
- IC50 (T47D): > 50 µM
- IC50 (HCT-15): > 50 µM
- IC50 (DU-145): 25.4 µM
- inhibition [2]: 7.8%
- inhibition [3]: 0.2%
- IC50 (HeLa): > 50 µM

Structure (SMILES): COc1cccc2c1C(=O)c1c(O)c3c(c(O)c1C2=O)C[C@@](O)(C(=O)CO)C[C@@H]3O[C@H]1C[C@H](N)[C@H](O)[C@H](C)O1 [DOXORUBICIN]
- IC50 (T47D): 1.34 µM
- IC50 (HCT-15): 1.23 µM
- IC50 (HeLa): 0.88 µM

Structure (SMILES): Oc1cccc(-c2cc(-c3cccnc3)cc(-c3cccc(O)c3)n2)c1
- IC50 (T47D): > 50 µM
- IC50 (HCT-15): > 50 µM
- IC50 (DU-145): > 50 µM
- inhibition [2]: 11.2%
- inhibition [4]: 1.9%
- inhibition [3]: 2.1%
- IC50 (HeLa): > 50 µM

Structure (SMILES): Oc1ccc(-c2cc(-c3ccsc3)cc(-c3cccc(O)c3)n2)cc1
- IC50 (T47D): 0.76 µM
- IC50 (HCT-15): 1.18 µM
- inhibition [1]: 44.7%
- IC50 (DU-145): 2.23 µM
- inhibition [2]: 91.5%
- inhibition [3]: 17.1%
- IC50 (HeLa): 2.58 µM

Structure (SMILES): Oc1ccc(-c2cc(-c3ccoc3)cc(-c3ccc(O)cc3)n2)cc1
- IC50 (T47D): 3.46 µM
- IC50 (HCT-15): 1.53 µM
- IC50 (DU-145): 3.44 µM
- inhibition [2]: 12%
- inhibition [4]: 0%
- inhibition [3]: 74.9%
- IC50 (HeLa): 3.42 µM

Structure (SMILES): Oc1ccc(-c2cc(-c3ccccn3)cc(-c3cccc(O)c3)n2)cc1
- IC50 (T47D): 0.98 µM
- IC50 (HCT-15): > 50 µM
- IC50 (DU-145): 1.98 µM
- inhibition [2]: 11.9%
- inhibition [3]: 2.4%
- IC50 (HeLa): 1.93 µM

Further lines, with some results ahead:

- inhibition [1]: 11%
- inhibition [2]: 78.2%
- inhibition [3]: 10.2%
Structure (SMILES): Oc1cccc(-c2cc(-c3ccsc3)cc(-c3ccccc3O)n2)c1
- IC50 (T47D): > 50 µM
- IC50 (HCT-15): > 50 µM
- IC50 (DU-145): > 50 µM
- IC50 (HeLa): > 50 µM

- inhibition [1]: 8.1%
- inhibition [2]: 55.2%
- inhibition [4]: 0%
- inhibition [3]: 1.9%
Structure (SMILES): Oc1cccc(-c2cc(-c3cccnc3)cc(-c3ccccc3O)n2)c1
- IC50 (T47D): 6.23 µM
- IC50 (HCT-15): 8.28 µM
- IC50 (DU-145): 5.58 µM
- IC50 (HeLa): 7.53 µM

- inhibition [1]: 12.1%
- inhibition [2]: 78.1%
- inhibition [4]: 1.5%
- inhibition [3]: 83.2%
Structure (SMILES): Oc1cccc(-c2cc(-c3cccs3)cc(-c3ccccc3O)n2)c1
- IC50 (T47D): > 50 µM
- IC50 (HCT-15): > 50 µM
- IC50 (DU-145): 9.3 µM
- IC50 (HeLa): > 50 µM

- inhibition [1]: 7%
- inhibition [2]: 62.1%
- inhibition [3]: 29.5%
Structure (SMILES): Oc1cccc(-c2cc(-c3ccoc3)cc(-c3ccccc3O)n2)c1
- IC50 (T47D): > 50 µM
- IC50 (HCT-15): > 50 µM
- IC50 (DU-145): 2.79 µM
- IC50 (HeLa): > 50 µM

- inhibition [1]: 4.7%
- inhibition [2]: 84.5%
- inhibition [3]: 0%
Structure (SMILES): Oc1ccccc1-c1cc(-c2ccsc2)cc(-c2ccccc2O)n1
- IC50 (T47D): > 50 µM
- IC50 (HCT-15): > 50 µM
- IC50 (DU-145): > 50 µM
- IC50 (HeLa): > 50 µM

- inhibition [1]: 9.7%
- inhibition [2]: 80.6%
- inhibition [3]: 13.8%
Structure (SMILES): Oc1ccc(-c2cc(-c3ccsc3)cc(-c3ccccc3O)n2)cc1
- IC50 (T47D): > 50 µM
- IC50 (HCT-15): > 50 µM
- IC50 (DU-145): > 50 µM
- IC50 (HeLa): > 50 µM
